Among the data in ChEMBL document CHEMBL1131052, “Bis-substituted malonic acid hydroxamate derivatives as inhibitors of human neutrophil collagenase (MMP8)” (J Med Chem, 1998) are Ki values, retold here.

pKi: −log10 of the molar value.

In this test the target is Neutrophil collagenase (Homo sapiens, UniProt P22894). Briefly: Inhibition of human neutrophil collagenase (Matrix metalloprotease-8). The gist of the method:
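Catalytic domain of MMP8 (Phe79–Gly242) at 8 nM; fluorogenic substrate Dnp-Pro-Leu-Gly-Leu-Trp-Ala-D-Arg-NH2 at 1 × 10^-5 M; 10 mM CaCl2, 100 mM NaCl, 50 mM Tris/HCl pH 7.6, 25 °C. Initial hydrolysis rates were taken from the fluorescence rise at 350 nm over 100 s. IC50 values were fitted from these rates, and Ki values were derived from the kinetic data.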

Neutrophil collagenase, sequence (P22894 whole entry, the tested form may be a part): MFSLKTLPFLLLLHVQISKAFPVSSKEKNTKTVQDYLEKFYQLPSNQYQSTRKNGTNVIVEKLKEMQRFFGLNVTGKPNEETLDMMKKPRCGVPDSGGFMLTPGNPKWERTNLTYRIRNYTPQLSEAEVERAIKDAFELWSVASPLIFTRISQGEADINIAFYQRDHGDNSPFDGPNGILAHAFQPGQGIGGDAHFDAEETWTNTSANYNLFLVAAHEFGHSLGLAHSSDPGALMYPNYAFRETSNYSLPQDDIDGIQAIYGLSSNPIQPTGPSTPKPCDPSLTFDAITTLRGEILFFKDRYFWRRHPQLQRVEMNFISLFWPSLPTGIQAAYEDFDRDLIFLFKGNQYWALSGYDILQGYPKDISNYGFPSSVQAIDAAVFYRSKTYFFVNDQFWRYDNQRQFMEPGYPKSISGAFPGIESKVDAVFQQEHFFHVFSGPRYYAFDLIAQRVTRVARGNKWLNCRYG

`O=C(NO)C1(C(=O)NCc2ccccc2)Cc2ccccc2C1` showed a negative-log Ki (pKi) of 5.82.
Then `CC(Cc1ccccc1)(C(=O)NO)C(=O)NCc1ccccc1` (stereo not given), with 5.96; and `CC(Cc1ccccc1)(C(=O)NO)C(=O)NCCc1ccccc1` (stereo not given), with 5.02; and `CC(Cc1ccccc1)(C(=O)NO)C(=O)Nc1cccc2ccccc12` (stereo not given), with 4.35.
In the case of `CCOC(=O)C(C)(CC(C)C)C(=O)NO` (stereo not given), the pKi is 4.39.
Turning to `CC(Cc1ccccc1)(C(=O)NO)C(=O)NCCCCc1ccccc1` (stereo not given), the negative-log Ki (pKi) was 6.42.
The result for `CC(Cc1ccccc1)(C(=O)NO)C(=O)NCc1ccc(C(=O)O)cc1` (stereo not given) reads 4.39.
Compound `CC(Cc1ccccc1)(C(=O)NO)C(=O)N1CCc2ccccc2C1` (stereo not given) gave a negative logarithm of the Ki (pKi) of 5.09.
The result for `O=C(NO)C1(C(=O)NCCCc2ccccc2)Cc2ccccc2C1` reads 6.52; that for `CCOC(=O)C(C)(Cc1ccccc1)C(=O)NO` (stereo not given), 4.96.
For `CC(Cc1ccccc1)(C(=O)NO)C(=O)NCCCc1ccccc1` (stereo not given), the pKi is 6.62.
As for `CC(=O)NC(Cc1ccccc1)(C(=O)NO)C(=O)NCc1ccccc1` (stereo not given), the pKi was 5.64.
Consider `CC(Cc1ccccc1)(C(=O)NO)C(=O)Nc1ccccc1` (stereo not given), for which the pKi is 4.36.
Compound `O=C(NO)C1(C(=O)NCCCc2ccccc2)Cc2ccccc2-c2ccccc2C1` showed a pKi of 5.72.
Compound `O=C(NO)C(O)(Cc1ccccc1)C(=O)NCc1ccccc1` (stereo not given) had a pKi of 5.72.
